Results gathered from unrelated publications.
Target: Serine/threonine-protein kinase MARK2 (MARK2, Homo sapiens, UniProt Q7KZI7)
Read-out: enzyme activity
Action: inhibitor

CC(C)(C)c1nc2c(s1)c1nc(N)ncc1c1ccc(NS(=O)(=O)c3c(F)cccc3F)c(F)c12  remaining activity (radiometric; 1 µM): 92%
CCCOc1ccc(OC)c(F)c1C(=O)c1ccc(C(=O)N[C@@H]2CNC[C@H]2NC(=O)c2ccc3[nH]ncc3c2)cc1  remaining activity (10 µM): 33%
CC(C)(O)[C@H]1CC[C@H](Nc2ccc3ncc(-c4cccc(C(F)(F)F)c4)n3n2)CC1  remaining activity (1 µM): 101%
Cn1c(=O)n(-c2ccc(C(C)(C)C#N)cc2)c2c3cc(-c4cnc5ccccc5c4)ccc3ncc21  remaining activity (10 µM): 86%
CC(C)(C)c1nc(-c2cccc(NS(=O)(=O)c3c(F)cccc3F)c2F)c(-c2ccnc(N)n2)s1  remaining activity (radiometric; 1 µM): 94%
O=C(Nc1cnn(-c2csc(C(=O)NC3COC3)c2)c1)Nc1c(F)cccc1Cl  remaining activity (5 µM): 90.7%
Oc1cccc(-c2nc(N3CCOCC3)c3oc4ncccc4c3n2)c1  remaining activity (10 µM): 107%
Cc1nn(CC(F)(F)F)cc1Nc1ncc(C2CC2)c(NCCc2c[nH]cn2)n1  remaining activity (radiometric; 1 µM): 90%
Cc1cnc(NC2CCOCC2)nc1-n1cnc(C(=O)NC(CN)c2cc(F)cc(Cl)c2)c1 (centres unmarked)  remaining activity (radiometric; 1 µM): 45%
NS(=O)(=O)c1ccc(CNc2nc(Nc3cccc(NC(=O)N4CCCC4)c3)ncc2Br)cc1  remaining activity (radiometric; 1 µM): 57%
COc1cc(Nc2cnc(C#N)c(O[C@H](C)CN(C)C)n2)ncc1-c1cnn(C)c1  remaining activity (radiometric; 1 µM): 111%
Cc1nn(CC(F)(F)F)cc1Nc1ncc(Br)c(NCc2ccc(S(N)(=O)=O)cc2)n1  remaining activity (radiometric; 1 µM): 89%
COc1cc(Cl)c(C(=O)N[C@@H](CN[C@H]2CC[C@@H](N)CC2)Cc2ccc(C#N)cc2)cc1-c1ccc(CN[C@H](C)c2ccc(C)cc2)o1  remaining activity (1 µM): 98%
Cc1nn(CC(F)(F)F)cc1Nc1ncc(Br)c(NCCCNC(=O)C2CCC2)n1  remaining activity (radiometric; 1 µM): 19%
CCN(CC)c1ccc(C2=NNC(=O)CC2C)cc1[N+](=O)[O-] (centres unmarked)  remaining activity (10 µM): 90%
CN1CCc2cc(Nc3ncc(C4CC4)c(NCCCNC(=O)C4CCC4)n3)ccc2C1  remaining activity (radiometric; 1 µM): 3%
Cc1sc(C(=O)NC2COC2)cc1-n1cc(NC(=O)Nc2c(F)cccc2Cl)cn1  remaining activity (10 µM): 99.8%
